Laboratory results as given in ChEMBL document CHEMBL1126849, “Synthesis of A-ring fluorinated derivatives of (17 alpha,20E/Z)-[125I]iodovinylestradiols: effect on receptor binding and receptor-mediated target tissue uptake” (J Med Chem, 1993).

Legend:
Details in all cases: in vivo
Rattus norvegicus [1] = assay: Biodistribution in liver of immature female rat after 1 hr administration of 3 micro Ci (111 kBq) in the presence of (+E2); type: ADME, organism-based
In short: (§1)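 Immature female Long Evans rats (21–24 days, 45–70 g), unanesthetized in retention cages, given 3 µCi (111 kBq) 125I-labeled steroid i.v. via lateral tail vein. Vehicle was ethanol diluted in saline containing 1% Tween-80, giving 9% ethanol final. The blocking group received 60 µg unlabeled estradiol co-injected. Rats were killed under ether by axillary bleeding, and tissues were KCl-washed and gamma-counted. Data are %ID/g, mean ± SE, n=3–5.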

Rattus norvegicus [2] = assay: Biodistribution in uterus / spleen, muscle, lungs of immature female rat after 12 hour administration of 3 micro Ci (111 kBq) in the absence of 60 microg estradiol; type: ADME, organism-based
In short: (§2)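 Immature female Long Evans rats (21–24 days, 45–70 g), 3–5 per group, unanesthetized in retention cages, given 3 μCi (111 kBq) 125I-labeled steroid by lateral tail vein. Vehicle: ethanol diluted with saline containing 1% Tween-80, final ethanol 9%. +E2 group co-injected 60 μg unlabeled estradiol (1 h only). Killed under ether; tissues KCl-washed, weighed, gamma-counted. Output: %ID/g (mean, SE) and uterus to blood or nontarget (muscle, spleen, lungs) ratios.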

Rattus norvegicus [3] = assay: Biodistribution in uterus of immature female rat after 1 hr administration of 3 micro Ci (111 kBq) in the presence of (+E2); type: ADME, organism-based; in short: as §2
Rattus norvegicus [4] = assay: Biodistribution in muscle of immature female rat after 3 hour administration of 3 micro Ci (111 kBq) in the absence of 60 microg estradiol; type: ADME, organism-based, Muscle tissue
In short: (§3)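 Immature female Long Evans rats (21–24 days, 45–70 g), three to five per group, given 125I-labeled steroid (3 μCi, 111 kBq) by lateral tail vein without anesthesia. Vehicle: ethanol diluted in saline with 1% Tween-80, final ethanol 9%, 0.22 μm filtered. +E2 groups received 60 μg unlabeled estradiol co-injected. Killed under ether at set times; tissues KCl-washed, blotted, weighed, gamma counted; %ID/g, mean with SE.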

Rattus norvegicus [5] = assay: Biodistribution in blood of immature female rat after 3 hour administration of 3 micro Ci (111 kBq) in the absence of 60 microg estradiol; type: ADME, organism-based; in short: as §1
Rattus norvegicus [6] = assay: Biodistribution in uterus / blood of immature female rat after 3 hour administration of 3 micro Ci (111 kBq) in the absence of 60 microg estradiol; type: ADME, organism-based
In short: (§4)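 Same in vivo procedure: immature female Long Evans rats (21–24 days), three to five per group, 3 μCi (111 kBq) tracer i.v. via tail vein in 9% ethanol/saline/1% Tween-80, ± 60 μg estradiol co-injected at 1 h. Uterus %ID/g (gamma counting) divided by blood, or by nontarget organ (muscle, spleen, lungs), %ID/g to give ratios.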

Rattus norvegicus [7] = assay: Biodistribution in spleen of immature female rat after 1 hr administration of 3 micro Ci (111 kBq) in the presence of (+E2); type: ADME, organism-based; in short: as §3
Rattus norvegicus [8] = assay: Biodistribution in lungs of immature female rat after 1 hr administration of 3 micro Ci (111 kBq) in the absence of 60 microg estradiol; type: ADME, organism-based, Lung; in short: as §1
Rattus norvegicus [9] = assay: Biodistribution in fat of immature female rat after 5 hour administration of 3 micro Ci (111 kBq) in the absence of 60 microg estradiol; type: ADME, organism-based, Adipose tissue; in short: as §1
Rattus norvegicus [10] = assay: Biodistribution in uterus / spleen, muscle, lungs of immature female rat after 3 hour administration of 3 micro Ci (111 kBq) in the absence of 60 microg estradiol; type: ADME, organism-based; in short: as §2
Rattus norvegicus [11] = assay: Biodistribution in kidney of immature female rat after 3 hour administration of 3 micro Ci (111 kBq) in the absence of 60 microg estradiol; type: ADME, organism-based; in short: as §1
Rattus norvegicus [12] = assay: Biodistribution in fat of immature female rat after 1 hr administration of 3 micro Ci (111 kBq) in the presence of (+E2); type: ADME, organism-based, Adipose tissue; in short: as §1
Rattus norvegicus [13] = assay: Biodistribution in thyroid of immature female rat after 3 hour administration of 3 micro Ci (111 kBq) in the absence of 60 microg estradiol; type: ADME, organism-based, Thyroid gland; in short: as §3
Rattus norvegicus [14] = assay: Biodistribution in muscle of immature female rat after 12 hour administration of 3 micro Ci (111 kBq) in the absence of 60 microg estradiol; type: ADME, organism-based, Muscle tissue; in short: as §3
Rattus norvegicus [15] = assay: Biodistribution in blood of immature female rat after 1 hr administration of 3 micro Ci (111 kBq) in the absence of 60 microg estradiol; type: ADME, organism-based; in short: as §1
Rattus norvegicus [16] = assay: Biodistribution in kidney of immature female rat after 1 hr administration of 3 micro Ci (111 kBq) in the absence of 60 microg estradiol; type: ADME, organism-based; in short: as §1
Rattus norvegicus [17] = assay: Biodistribution in fat of immature female rat after 3 hour administration of 3 micro Ci (111 kBq) in the absence of 60 microg estradiol; type: ADME, organism-based, Adipose tissue; in short: as §1
Rattus norvegicus [18] = assay: Biodistribution in liver of immature female rat after 12 hour administration of 3 micro Ci (111 kBq) in the absence of 60 microg estradiol; type: ADME, organism-based; in short: as §1
Rattus norvegicus [19] = assay: Biodistribution in spleen of immature female rat after 3 hour administration of 3 micro Ci (111 kBq) in the absence of 60 microg estradiol; type: ADME, organism-based; in short: as §3
Rattus norvegicus [20] = assay: Biodistribution in uterus / spleen, muscle, lungs of immature female rat after 1 hr administration of 3 micro Ci (111 kBq) in the presence of (+E2); type: ADME, organism-based; in short: as §4
Rattus norvegicus [21] = assay: Biodistribution in uterus / blood of immature female rat after 5 hour administration of 3 micro Ci (111 kBq) in the absence of 60 microg estradiol; type: ADME, organism-based; in short: as §4
Rattus norvegicus [22] = assay: Biodistribution in blood of immature female rat after 5 hour administration of 3 micro Ci (111 kBq) in the absence of 60 microg estradiol; type: ADME, organism-based; in short: as §1
Rattus norvegicus [23] = assay: Biodistribution in lungs of immature female rat after 3 hour administration of 3 micro Ci (111 kBq) in the absence of 60 microg estradiol; type: ADME, organism-based, Lung; in short: as §3
Rattus norvegicus [24] = assay: Biodistribution in liver of immature female rat after 1 hr administration of 3 micro Ci (111 kBq) in the absence of 60 microg estradiol; type: ADME, organism-based; in short: as §1
Rattus norvegicus [25] = assay: Biodistribution in uterus of immature female rat after 3 hour administration of 3 micro Ci (111 kBq) in the absence of 60 microg estradiol; type: ADME, organism-based; in short: as §2
Rattus norvegicus [26] = assay: Biodistribution in spleen of immature female rat after 5 hour administration of 3 micro Ci (111 kBq) in the absence of 60 microg estradiol; type: ADME, organism-based; in short: as §3

Row | SMILES | uterus to nontarget tissue ratio (Rattus norvegicus [2]) | ID/g (Rattus norvegicus [3]) | ID/g (Rattus norvegicus [4]) | ID/g (Rattus norvegicus [5]) | uterus to blood %ID/g ratio (unitless) (Rattus norvegicus [6]) | ID/g (Rattus norvegicus [7]) | ID/g (Rattus norvegicus [8]) | ID/g (Rattus norvegicus [9]) | Uterus to nontarget tissue (spleen, muscle, lungs) uptake ratio (Rattus norvegicus [10]) | ID/g (Rattus norvegicus [11]) | ID/g (Rattus norvegicus [12]) | ID/g (Rattus norvegicus [13]) | ID/g (Rattus norvegicus [14]) | ID/g (Rattus norvegicus [15]) | ID/g (Rattus norvegicus [16]) | ID/g (Rattus norvegicus [17]) | ID/g (Rattus norvegicus [18]) | ID/g (Rattus norvegicus [19]) | uterus-to-nontarget tissue uptake ratio (Rattus norvegicus [20]) | uterus to blood ratio (Rattus norvegicus [21]) | further results
1 | C[C@@H]1Cc2c(ccc(O)c2F)[C@H]2CC[C@@]3(C)[C@@H](CC[C@@]3(O)/C=C\I)[C@H]12 | 17.02% | 0.5% | 0.28% | 0.39% | 10.6% | 0.69% | 0.71% | 1.7% | 8.32% | 0.85% | 1.39% | 304% | 0.16% | 0.44% | 1.07% | 1.42% | 0.8% | 0.72% | 0.88% | 10.01% | ID/g (Rattus norvegicus [1]): 1.54%; ID/g (Rattus norvegicus [22]): 0.36%; ID/g (Rattus norvegicus [23]): 0.46%; ID/g (Rattus norvegicus [24]): 1.35%; ID/g (Rattus norvegicus [25]): 4.11%; ID/g (Rattus norvegicus [26]): 0.57%
2 | CO[C@H]1C[C@@]2(C)[C@@H](CC[C@@]2(O)/C=C/I)[C@@H]2CCc3cc(O)c(F)cc3[C@H]21 | 6.75% | 0.81% | 0.56% | 0.38% | 8.28% | 1.04% | 0.95% | 1.57% | 8.2% | 0.96% | 4.31% | 355% | 0.07% | 0.45% | 1.44% | 1.82% | 1.48% | 0.8% | 0.86% | 12.41% | ID/g (Rattus norvegicus [22]): 0.32%; ID/g (Rattus norvegicus [23]): 0.62%; ID/g (Rattus norvegicus [24]): 3.5%; ID/g (Rattus norvegicus [25]): 3.23%; ID/g (Rattus norvegicus [26]): 0.82%
3 | C[C@@H]1Cc2cc(O)c(F)cc2[C@H]2CC[C@@]3(C)[C@@H](CC[C@@]3(O)/C=C/I)[C@H]12 | 2.55% | 0.39% | 0.15% | 0.2% | 4.11% | 0.45% | 0.54% | 1.28% | 3% | 0.29% | 1.48% | 197% | 0.17% | 0.29% | 0.63% | 1.36% | 1% | 0.43% | 1.09% | 3.69% | ID/g (Rattus norvegicus [1]): 2.28%; ID/g (Rattus norvegicus [22]): 0.17%; ID/g (Rattus norvegicus [23]): 0.28%; ID/g (Rattus norvegicus [24]): 2.29%; ID/g (Rattus norvegicus [25]): 0.85%; ID/g (Rattus norvegicus [26]): 0.18%
4 | CO[C@H]1C[C@@]2(C)[C@@H](CC[C@@]2(O)/C=C\I)[C@@H]2CCc3c(ccc(O)c3F)[C@H]21 | 19.35% | 1.06% | 0.48% | 0.56% | 13.35% | 1.28% | 0.84% | 0.75% | 11.77% | 1.08% | 1.82% | 1446% | 0.27% | 0.66% | 1.64% | 1.13% | 0.83% | 0.72% | 1.11% | 20.08% | ID/g (Rattus norvegicus [1]): 2.77%; ID/g (Rattus norvegicus [22]): 0.51%; ID/g (Rattus norvegicus [23]): 0.66%; ID/g (Rattus norvegicus [24]): 2%; ID/g (Rattus norvegicus [25]): 7.48%; ID/g (Rattus norvegicus [26]): 0.66%
5 | C[C@@H]1Cc2cc(O)c(F)cc2[C@H]2CC[C@@]3(C)[C@@H](CC[C@@]3(O)/C=C\I)[C@H]12 | 15.99% | 0.39% | 0.32% | 0.32% | 14.81% | 0.56% | 0.56% | 2.2% | 7.35% | 0.69% | 1.58% | 202% | 0.19% | 0.45% | 1.11% | 1.54% | 1.69% | 0.74% | 0.76% | 11.08% | ID/g (Rattus norvegicus [1]): 1.83%; ID/g (Rattus norvegicus [22]): 0.33%; ID/g (Rattus norvegicus [23]): 0.36%; ID/g (Rattus norvegicus [24]): 2.19%; ID/g (Rattus norvegicus [25]): 4.03%; ID/g (Rattus norvegicus [26]): 0.51%
